Test results published in paper PMC2034471 (Nucleic Acids Research, 2007).

What was measured:
35 bp Gap = assay: EMSA, 35 bp DNA with gap; format: binding; conditions: read-out: Kd, 35 bp Gap, without DTT, 50 mM Tris–HCl pH 8.0, 50 mM NaCl, 2 h at 22°C
Method in brief: (§1)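 35-mer substrates (ss, GT mismatch, nick, gap, 3′-biotinylated duplex) made by annealing oligonucleotides in 10 mM Tris–HCl pH 8, 1 mM EDTA, 200 mM NaCl: 90°C 10 min, then slow cooling. Annealing checked on native gels. 5′-32P kinase labelling at 25°C. Incubation 2 h at 22°C in 50 mM Tris–HCl pH 8.0, 50 mM NaCl, with or without 1 mM DTT. Native 6% gels; phosphor-screen quantification for affinity.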

[1] = aggregation / stability of Rad9 fragments in solution; format: physicochemical; conditions: after three days at 0.2 mM and 30°C; MES 50 mM, NaCl 50 mM, 2 mM TCEP, pH 6
[2] = tested on: 35 bp ds with a 3′ terminal biotin; assay: EMSA, 35 bp ds DNA with one 3′ terminal biotin; format: binding
Method in brief: as §1

[3] = tested on: 146 bp double-stranded DNA; assay: EMSA, 146 bp ds DNA; format: binding; conditions: DNA 26 nM, 2- to 128-fold molar excess of protein
Method in brief: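 146 bp fragment made by PCR on a pUC(357.4) digest template and 5′-end labelled with 32P-ATP/T4 polynucleotide kinase at 37°C. Protein fragments incubated with labelled DNA for 2 h at 22°C in 50 mM Tris–HCl pH 8.0, 1 mM EDTA, 1 mM AEBSF, 1 mM DTT, 50 mM NaCl, 0.1% triton X-100. Resolved on pre-run 6% native polyacrylamide (29:1) in 0.5× TEG at 70 V. Complexes detected by autoradiography of dried gels at –80°C.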

35 bp Nick = assay: EMSA, 35 bp DNA with nick; format: binding; conditions: read-out: Kd, 35 bp Nick, without DTT, 50 mM Tris–HCl pH 8.0, 50 mM NaCl, 2 h at 22°C
Method in brief: as §1

[4] = ref [23]; cited from earlier work
[5] = target: 35 bp double-stranded DNA; assay: EMSA, 35 bp ds DNA; format: binding; conditions: read-out: Kd, 35 bp ds, without DTT, 50 mM Tris–HCl pH 8.0, 50 mM NaCl, 2 h at 22°C, DNA 26 nM
[6] = target: 211 bp double-stranded DNA; assay: EMSA, 211 bp ds DNA; format: binding; conditions: read-out: Kd, 211 bp ds, with 1 mM DTT, 50 mM Tris–HCl pH 8.0, 50 mM NaCl, 0.1% triton X-100, 2 h at 22°C, phosphor screen
Method in brief: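 211 bp fragment PCR-amplified from a DraI/BamHI digest of pUC(357.4) and 5′-32P end-labelled with T4 kinase at 37°C. Binding ran 2 h at 22°C in Tris–HCl pH 8.0 buffer with EDTA, AEBSF, 1 mM DTT, 50 mM NaCl and 0.1% triton X-100. Gels were 6% native polyacrylamide in 0.5× TEG at 70 V. Dried gels went onto a phosphor screen, and radioactive signals were quantified for affinity.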

35 bp mismatch GT = assay: EMSA, 35 bp DNA with GT mismatch; format: binding; conditions: read-out: Kd, 35 bp mismatch GT, without DTT, 50 mM Tris–HCl pH 8.0, 50 mM NaCl, 2 h at 22°C
Method in brief: as §1

35 bp ss = assay: EMSA, 35 nt single-stranded DNA; format: binding; conditions: read-out: Kd, 35 bp ss, without DTT, 50 mM Tris–HCl pH 8.0, 50 mM NaCl, 2 h at 22°C
Method in brief: as §1

Kd (35 bp Gap): 960 ± 130 nM
Kd ([2]; read-out: Kd, 35 bp ds with a 3′ terminal biotin, EMSA, with 1 mM DTT, 50 mM Tris–HCl pH 8.0, 50 mM NaCl, 2 h at 22°C): 830 ± 50 nM
Kd (35 bp Nick): 620 ± 60 nM
Kd [5]: 960 ± 80 nM
Kd [6]: 500 ± 70 nM
Kd (35 bp mismatch GT): 890 ± 70 nM
Kd (35 bp ss): 2500 ± 180 nM
B1: ScRad9[754–947]: fragment 754–947 of Saccharomyces cerevisiae Rad9, tandem tudor domain (protein)
chain: GKDSKEQSYVFPEGIRTADNSFLSKDDIIFGNAVWCQYTWNYKFYPGILLEVDTNQDGCWIYFETGRSLTKDEDIYYLDIRIGDAVTFDGNEYVVVGLECRSHDLNIIRCIRGYDTVHLKKKNASGLLGKRTLIKALSSISLDLSEWAKRAKIILEDNEKNKGDAYRYLRHPIRGRKSMTNVLSPKKHTDDEKD
fraction of fragment aggregated [1]: 50%
effect of biotin on affinity for the oligonucleotide ([2]; 35 bp ds, biotinylated at one or two 3′-OH ends, no streptavidin): does not modify the affinity
interaction with 146 bp ds DNA by gel retardation [3]: forms complexes
heat transition midpoint [4]: 52 °C
